The values below come from ChEMBL document CHEMBL4819139, “Green synthesis of therapeutically active 1,3,4-oxadiazoles as antioxidants, selective COX-2 inhibitors and their in silico studies” (Bioorg Med Chem Lett, 2021).

Values after ≈ are worked out from the molar mass of the structure shown.

Assay [1] concerns the target Prostaglandin G/H synthase 1 (Homo sapiens, UniProt P23219). Kind of assay: Inhibition of COX-1 (unknown origin).
Assay [2] concerns the target T1, Prostaglandin G/H synthase 2 (Homo sapiens, UniProt P35354).
T1 sequence (P35354 whole entry): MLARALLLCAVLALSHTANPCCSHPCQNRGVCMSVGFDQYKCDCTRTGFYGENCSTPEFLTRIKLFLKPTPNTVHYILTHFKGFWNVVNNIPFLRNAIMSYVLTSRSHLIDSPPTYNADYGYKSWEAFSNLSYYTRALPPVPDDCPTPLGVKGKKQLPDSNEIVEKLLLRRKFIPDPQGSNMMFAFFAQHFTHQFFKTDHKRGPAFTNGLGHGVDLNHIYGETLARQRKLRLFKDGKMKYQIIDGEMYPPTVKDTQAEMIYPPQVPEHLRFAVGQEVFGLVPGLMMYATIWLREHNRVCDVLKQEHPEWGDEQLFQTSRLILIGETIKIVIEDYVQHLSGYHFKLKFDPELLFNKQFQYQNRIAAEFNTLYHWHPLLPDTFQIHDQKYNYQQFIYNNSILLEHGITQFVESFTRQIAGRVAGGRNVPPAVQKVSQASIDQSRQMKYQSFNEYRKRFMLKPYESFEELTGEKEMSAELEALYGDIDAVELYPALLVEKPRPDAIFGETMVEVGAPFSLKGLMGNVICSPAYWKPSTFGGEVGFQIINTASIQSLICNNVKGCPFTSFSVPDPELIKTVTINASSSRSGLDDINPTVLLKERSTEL
Kind of assay: Inhibition of COX-2 (unknown origin). The method in brief: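 Percent COX-2 inhibition was measured at several compound concentrations. Mefenamic acid served as the reference standard.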

The nature of assay [3]: Antioxidant activity assessed as DPPH free radical scavenging activity in iron free medium. The assay is classed as functional. Background: The DPPH test is a chemical assay of radical scavenging.

Chain of Prostaglandin G/H synthase 1 (P23219 whole entry): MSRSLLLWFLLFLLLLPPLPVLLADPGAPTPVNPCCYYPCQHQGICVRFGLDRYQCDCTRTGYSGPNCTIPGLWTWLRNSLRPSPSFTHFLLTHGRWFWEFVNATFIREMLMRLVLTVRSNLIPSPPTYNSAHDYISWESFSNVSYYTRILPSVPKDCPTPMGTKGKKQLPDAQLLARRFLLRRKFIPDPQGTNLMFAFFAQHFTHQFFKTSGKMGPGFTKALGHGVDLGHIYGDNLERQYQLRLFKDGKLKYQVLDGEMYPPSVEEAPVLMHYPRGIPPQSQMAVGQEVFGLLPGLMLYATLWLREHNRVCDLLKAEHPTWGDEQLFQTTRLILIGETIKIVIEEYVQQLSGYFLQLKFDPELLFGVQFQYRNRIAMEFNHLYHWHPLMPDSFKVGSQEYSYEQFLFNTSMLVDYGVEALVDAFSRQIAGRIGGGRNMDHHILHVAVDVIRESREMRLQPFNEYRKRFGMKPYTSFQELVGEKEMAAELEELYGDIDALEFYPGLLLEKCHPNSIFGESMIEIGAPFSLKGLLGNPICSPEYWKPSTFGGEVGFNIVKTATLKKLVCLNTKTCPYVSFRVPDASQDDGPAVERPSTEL

For `Cc1cc(C)c2c(CSc3nnc(CSc4nc5ccccc5o4)o3)cc(=O)oc2c1`, the IC50 was 1120 µM in assay [1], 55.4 µM in assay [2] and 33.41 µg/mL (≈ 74 µM) in assay [3].

With `O=c1cc(CSc2nnc(CSc3nc4ccccc4o3)o2)c2ccc3ccccc3c2o1`, the IC50 in assay [1] is 919 µM; in assay [2], 27.1 µM; in assay [3], 23.71 µg/mL (≈ 50.1 µM).

With `Cc1ccc2oc(=O)cc(CSc3nnc(CSc4nc5ccccc5o4)o3)c2c1`, the concentration for half-maximal inhibition (IC50) in assay [1] was 562 µM; in assay [2], 45.6 µM; in assay [3], 24.04 µg/mL (≈ 54.9 µM).

As to `O=c1cc(CSc2nnc(CSc3nc4ccccc4o3)o2)c2c(ccc3ccccc32)o1`, the half-maximal inhibitory concentration (IC50) was 226 µM in assay [1], 51.9 µM in assay [2] and 45.86 µg/mL (≈ 96.8 µM) in assay [3].

As for `O=c1cc(CSc2nnc(CSc3nc4cc(Cl)ccc4o3)o2)c2c(ccc3ccccc32)o1`, the IC50 in assay [1] is 642 µM; in assay [2], 34.8 µM; in assay [3], 26.78 µg/mL (≈ 52.7 µM).

For `O=c1cc(CSc2nnc(CSc3nc4cc(Cl)ccc4o3)o2)c2ccc3ccccc3c2o1`, the IC50 in assay [1] is 558 µM; in assay [2], 22.3 µM; in assay [3], 23.95 µg/mL (≈ 47.1 µM).

With `Cc1cc(C)c2c(CSc3nnc(CSc4nc5cc(Cl)ccc5o4)o3)cc(=O)oc2c1`, the IC50 in assay [1] is 505 µM; in assay [2], 27.2 µM; in assay [3], 26.98 µg/mL (≈ 55.5 µM).

Consider `COc1ccc2oc(=O)cc(CSc3nnc(CSc4nc5cc(Cl)ccc5o4)o3)c2c1`, for which the results for the IC50 in assay [1], in assay [2] and in assay [3] were 1180 µM, 91.3 µM and 52.85 µg/mL (≈ 108 µM), respectively.

Consider `COc1ccc2oc(=O)cc(CSc3nnc(CSc4nc5ccccc5o4)o3)c2c1`, for which the IC50 in assay [1] was 230 µM; in assay [2] it was 72.6 µM; in assay [3], 63.09 µg/mL (≈ 139 µM).

With `Cc1ccc2c(CSc3nnc(CSc4nc5cc(Cl)ccc5o4)o3)cc(=O)oc2c1`, the figures for the half-maximal inhibitory concentration (IC50) in assay [1], in assay [2] and in assay [3] were 308 µM, 29 µM and 27.73 µg/mL (≈ 58.8 µM), respectively.

With `Cc1ccc2c(CSc3nnc(CSc4nc5ccccc5o4)o3)cc(=O)oc2c1`, the figures for the IC50 in assay [1], in assay [2] and in assay [3] were 199 µM, 54.3 µM and 49.87 µg/mL (≈ 114 µM), respectively.

For `Cc1ccc2oc(=O)cc(CSc3nnc(CSc4nc5cc(Cl)ccc5o4)o3)c2c1`, the IC50 is 437 µM in assay [1], 115 µM in assay [2] and 48.69 µg/mL (≈ 103 µM) in assay [3].

In the case of `O=C1O[C@H]([C@@H](O)CO)C(O)=C1O` [ASCORBIC ACID], the IC50 in assay [3] worked out at 25.74 µg/mL (≈ 146 µM).

`Cc1cccc(Nc2ccccc2C(=O)O)c1C` [MEFENAMIC ACID]: the IC50 in assay [1] was 772 µM; in assay [2], 104 µM.

One may read the IC50 as the concentration that inhibits the measured activity by half.
